Measured values from ChEMBL document CHEMBL3120102, “Structure-based design, synthesis and biological evaluation of novel anthra[1,2-d]imidazole-6,11-dione homologues as potential antitumor agents” (2013).

Legend:
Format in all cases: functional
T47D = assay: Cytotoxicity against human T47D cells assessed as growth inhibition after 48 hrs by SRB assay
How it was run: (§1)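 NCI 60-cell-line screen, two stages. Five-dose testing at […]. Cellular protein measured by sulforhodamine B colorimetry after 48 h drug exposure. A time-zero control and drug-free plates are used to derive GI50, TGI and LC50 from dose-response curves plotted as log10 concentration per cell line.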

BT-549 = assay: Cytotoxicity against human BT549 cells assessed as growth inhibition after 48 hrs by SRB assay; conditions: for GI50 / LC50 (concentration killing 50% of cells) / TGI: BT-549, 48 h
How it was run: (§2)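 NCI 60-cell-line five-dose screen at […]. Drug exposure was 48 h, followed by sulforhodamine B protein staining. GI50, TGI and LC50 were calculated against a time-zero control and untreated plates, with dose–response curves plotted from log10 concentration.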

PC-3 = assay: Cytotoxicity against human PC3 cells assessed as growth inhibition after 48 hrs by SRB assay; conditions: for GI50 / LC50 / TGI: PC-3, 48 h
How it was run: (§3)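 NCI 60-cell-line screen, five-dose stage: each cell line exposed for 48 h to five concentrations spanning five log steps; cellular protein measured by sulforhodamine B colorimetry. A time-zero cell control and plates without drug are used to derive GI50, TGI and LC50 from log-concentration dose-response curves.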

SN12C = assay: Cytotoxicity against human SN12C cells assessed as growth inhibition after 48 hrs by SRB assay; conditions: for CC50: read-out: LC50 (the source's name); how it was run: as §1
RXF 393 = assay: Cytotoxicity against human RXF393 cells assessed as growth inhibition after 48 hrs by SRB assay; conditions: for GI50 / TGI / CC50: RXF 393, 48 h; for CC50: read-out: LC50 (the source's name); how it was run: as §3
[1] = (§4) Cytotoxicity against human NCI-ADR-RES cells assessed as growth inhibition after 48 hrs by SRB assay; how it was run: as §3
NCI/ADR-RES = assay: as §4; how it was run: as §3
U-251 = assay: Cytotoxicity against human U251 cells assessed as growth inhibition after 48 hrs by SRB assay; conditions: for GI50 / TGI / CC50: U-251, 48 h; for CC50: read-out: LC50 (the source's name); how it was run: as §1
HT-29 = assay: Cytotoxicity against human HT-29 cells assessed as growth inhibition after 48 hrs by SRB assay; conditions: for GI50 / TGI / CC50: HT-29, 48 h; for CC50: read-out: LC50 (the source's name); how it was run: as §2
NCI-H23 = assay: Cytotoxicity against human NCI-H23 cells assessed as growth inhibition after 48 hrs by SRB assay; conditions: for GI50 / LC50 / TGI: NCI-H23, 48 h; how it was run: as §3
HOP-92 = assay: Cytotoxicity against human HOP92 cells assessed as growth inhibition after 48 hrs by SRB assay; conditions: for GI50 / TGI / CC50: HOP-92, 48 h; for CC50: read-out: LC50 (the source's name); how it was run: as §2
[2] = (§5) Cytotoxicity against human EKVX cells assessed as growth inhibition after 48 hrs by SRB assay; how it was run: as §2
EKVX = assay: as §5; how it was run: as §2
K562 = assay: Cytotoxicity against human K562 cells assessed as growth inhibition after 48 hrs by SRB assay; conditions: for GI50 / TGI / CC50: K562, 48 h; for CC50: read-out: LC50 (the source's name); how it was run: as §2
CAKI-1 = assay: Cytotoxicity against human CAKI-1 cells assessed as growth inhibition after 48 hrs by SRB assay; how it was run: as §2

## CCSc1nc2ccc3c(c2[nH]1)C(=O)c1ccccc1C3=O
T47D
  GI50: 4.21 µM
  LC50: > 100 µM
  TGI: > 100 µM
  growth inhibition (GI): Dose-dependent effect
BT-549
  growth inhibition (GI): Dose-dependent effect
  GI50: 9.34 µM
  LC50 (concentration killing 50% of cells): > 100 µM
  TGI: > 100 µM
PC-3
  growth inhibition (GI): Dose-dependent effect
  GI50: 65 µM
  LC50: > 100 µM
  TGI: > 100 µM
SN12C
  GI50: 10.3 µM
  TGI: > 100 µM
  growth inhibition (GI): Dose-dependent effect
  CC50: > 100 µM
RXF 393
  growth inhibition (GI): Dose-dependent effect
  GI50: 5.17 µM
  TGI: > 100 µM
  CC50: > 100 µM
[1]
  GI50: 8.04 µM
  LC50 (concentration causing 50% net cell kill): > 100 µM
  TGI: > 100 µM
NCI/ADR-RES
  growth inhibition (GI): Dose-dependent effect
U-251
  growth inhibition (GI): Dose-dependent effect
  GI50: 19.5 µM
  TGI: > 100 µM
  CC50: > 100 µM
HT-29
  growth inhibition (GI): Dose-dependent effect
  GI50: 23.1 µM
  TGI: > 100 µM
  CC50: > 100 µM
NCI-H23
  growth inhibition (GI): Dose-dependent effect
  GI50: 8.6 µM
  LC50: > 100 µM
  TGI: > 100 µM
HOP-92
  growth inhibition (GI): Dose-dependent effect
  GI50: 90.6 µM
  TGI: > 100 µM
  CC50: > 100 µM
[2]
  GI50: 2.13 µM
  LC50: > 100 µM
  TGI: 29 µM
EKVX
  growth inhibition (GI): Dose-dependent effect
K562
  growth inhibition (GI): Dose-dependent effect
  GI50: 13.5 µM
  TGI: > 100 µM
  CC50: > 100 µM

## CN(C)CCCSc1nc2ccc3c(c2[nH]1)C(=O)c1ccccc1C3=O
T47D
  GI50: 8.73 µM
  TGI: 24.8 µM
  growth inhibition (GI): Dose-dependent effect
BT-549
  growth inhibition (GI): Dose-dependent effect
  GI50: 9.13 µM
  TGI: 21.8 µM
SN12C
  GI50: 3.26 µM
  TGI: 16.5 µM
  growth inhibition (GI): Dose-dependent effect
  CC50: 40.6 µM
RXF 393
  growth inhibition (GI): Dose-dependent effect
  GI50: 1.89 µM
  TGI: 12.8 µM
  CC50: 42.3 µM
CAKI-1
  growth inhibition (GI): Dose-dependent effect
CAKI-1; CAKI-1, 48 h
  GI50: 0.822 µM
  TGI: 11 µM
[1]
  GI50: 5.11 µM
  TGI: 21.5 µM
NCI/ADR-RES
  growth inhibition (GI): Dose-dependent effect
U-251
  growth inhibition (GI): Dose-dependent effect
  GI50: 10.1 µM
  TGI: 22 µM
  CC50: 48 µM
HT-29
  growth inhibition (GI): Dose-dependent effect
  GI50: 1.04 µM
  TGI: 2.61 µM
  CC50: 6.53 µM
NCI-H23
  growth inhibition (GI): Dose-dependent effect
  TGI: 19.7 µM
[2]
  GI50: 4.2 µM
  TGI: 20.1 µM
EKVX
  growth inhibition (GI): Dose-dependent effect
K562
  growth inhibition (GI): Dose-dependent effect
  GI50: 2.04 µM
  TGI: 4.73 µM
  CC50: 13.6 µM

## CCCSc1nc2ccc3c(c2[nH]1)C(=O)c1ccccc1C3=O
T47D
  GI50: 2.66 µM
  LC50: > 100 µM
  TGI: > 100 µM
  growth inhibition (GI): Dose-dependent effect
BT-549
  growth inhibition (GI): Dose-dependent effect
  GI50: 33.4 µM
  LC50 (concentration killing 50% of cells): > 100 µM
  TGI: > 100 µM
PC-3
  growth inhibition (GI): Dose-dependent effect
  GI50: 11.3 µM
  LC50: > 100 µM
  TGI: > 100 µM
SN12C
  GI50: 14 µM
  TGI: > 100 µM
  growth inhibition (GI): Dose-dependent effect
  CC50: > 100 µM
RXF 393
  growth inhibition (GI): Dose-dependent effect
  GI50: 2.65 µM
  TGI: 8.1 µM
  CC50: > 100 µM
CAKI-1
  growth inhibition (GI): Dose-dependent effect
CAKI-1; CAKI-1, 48 h
  GI50: 3.07 µM
  LC50: > 100 µM
  TGI: > 100 µM
[1]
  GI50: 2.37 µM
  LC50 (concentration causing 50% net cell kill): > 100 µM
  TGI: > 100 µM
NCI/ADR-RES
  growth inhibition (GI): Dose-dependent effect
U-251
  growth inhibition (GI): Dose-dependent effect
  GI50: 7.05 µM
  TGI: > 100 µM
  CC50: > 100 µM
HT-29
  growth inhibition (GI): Dose-dependent effect
  GI50: > 100 µM
  TGI: > 100 µM
  CC50: > 100 µM
NCI-H23
  growth inhibition (GI): Dose-dependent effect
  GI50: 48 µM
  LC50: > 100 µM
  TGI: > 100 µM
HOP-92
  growth inhibition (GI): Dose-dependent effect
  GI50: 15 µM
  TGI: > 100 µM
  CC50: > 100 µM
[2]
  GI50: 64.9 µM
  LC50: > 100 µM
  TGI: > 100 µM
EKVX
  growth inhibition (GI): Dose-dependent effect
K562
  growth inhibition (GI): Dose-dependent effect
  GI50: 36.4 µM
  TGI: > 100 µM
  CC50: > 100 µM

## O=C1c2ccccc2C(=O)c2c1ccc1nc(SCCN3CCCC3)[nH]c21
T47D
  GI50: 17.5 µM
  LC50: 92.8 µM
  TGI: 40.3 µM
  growth inhibition (GI): Dose-dependent effect
BT-549
  growth inhibition (GI): Dose-dependent effect
  GI50: 12.5 µM
  LC50 (concentration killing 50% of cells): 55.8 µM
  TGI: 26.4 µM
PC-3
  growth inhibition (GI): Dose-dependent effect
  GI50: 2.57 µM
  LC50: 43.4 µM
  TGI: 11 µM
SN12C
  GI50: 5.96 µM
  TGI: 19.6 µM
  growth inhibition (GI): Dose-dependent effect
  CC50: 46.1 µM
RXF 393
  growth inhibition (GI): Dose-dependent effect
  GI50: 3.08 µM
  TGI: 16.3 µM
  CC50: 48.5 µM
[1]
  GI50: 6.98 µM
  LC50 (concentration causing 50% net cell kill): > 100 µM
  TGI: 33.7 µM
NCI/ADR-RES
  growth inhibition (GI): Dose-dependent effect
U-251
  growth inhibition (GI): Dose-dependent effect
  GI50: 6.84 µM
  TGI: 20.3 µM
  CC50: 47.1 µM
HT-29
  growth inhibition (GI): Dose-dependent effect
  GI50: 1.81 µM
  TGI: 4.66 µM
  CC50: 15.2 µM
NCI-H23
  growth inhibition (GI): Dose-dependent effect
  TGI: 25.7 µM
[2]
  TGI: 26.5 µM
EKVX
  growth inhibition (GI): Dose-dependent effect
K562
  growth inhibition (GI): Dose-dependent effect
  GI50: 1.7 µM
  TGI: 5.2 µM
  CC50: 72 µM
